Measured values reported in ChEMBL document CHEMBL4043303, “Development of Novel Melanocortin Receptor Agonists Based on the Cyclic Peptide Framework of Sunflower Trypsin Inhibitor-1” (J Med Chem, 2018).

Experiments:
Melanocortin receptor 4 [1] = target: T1, Melanocortin receptor 4 (Homo sapiens, UniProt P32245); test: Agonist activity at human MC4R expressed in low doxycyclin-treated HEK293 cell membranes assessed as increase in cAMP production after 45 mins by HTRF method; type: functional, cell-based
How it was run: (§1)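 T-REx-293 cells stably expressing doxycycline-inducible human MC1R, MC3R or MC4R; expression induced 24 h with 0.1 ng/mL (low) or 10 ng/mL (high, MC4R only) doxycycline. 1000 cells/well in HBSS, 20 mM HEPES pH 7.4, 0.1% BSA, 1 mM IBMX; stimulated at 37 °C. Time-resolved FRET cAMP read-out normalized to NDP-α-MSH maximum.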

Melanocortin receptor 3 [2] = target: T2, Melanocortin receptor 3 (Homo sapiens, UniProt P41968); test: Agonist activity at human MC3R expressed in low doxycyclin-treated HEK293 cell membranes assessed as increase in cAMP production after 45 mins by HTRF method; type: functional, cell-based; design: concentration or dose not given beside the values; how it was run: as §1
Melanocortin receptor 4 [3] = target: T1, Melanocortin receptor 4; test: Displacement of [125I]-NDP-alpha-MSH from human MC4R LBD expressed in HEK293 cell membranes incubated for 16 to 23 hrs in dark by scintillation proximity assay; design: concentration or dose not given beside the values; conditions: concentration not given here
Melanocortin receptor 4 [4] = target: T1, Melanocortin receptor 4; test: Agonist activity at human MC4R expressed in high doxycyclin-treated HEK293 cell membranes assessed as increase in cAMP production after 15 mins by HTRF method; type: functional, cell-based; how it was run: as §1
Melanocortin receptor 3 [5] = target: T2, Melanocortin receptor 3; test: Displacement of [125I]-NDP-alpha-MSH from human MC3R LBD expressed in HEK293 cell membranes incubated for 16 to 23 hrs in dark by scintillation proximity assay; design: concentration or dose not given beside the values; conditions: concentration not given here
Melanocortin receptor 5 = Melanocortin receptor 5 (Homo sapiens, UniProt P33032); test: Displacement of [125I]-NDP-alpha-MSH from human MC5R LBD expressed in HEK293 cell membranes incubated for 16 to 23 hrs in dark by scintillation proximity assay; design: concentration or dose not given beside the values; conditions: concentration not given here
[6] = target: T3, Melanocyte-stimulating hormone receptor (Homo sapiens, UniProt Q01726); test: Displacement of [125I]-NDP-alpha-MSH from human MC1R LBD expressed in HEK293 cell membranes incubated for 16 to 23 hrs in dark by scintillation proximity assay; design: concentration or dose not given beside the values; conditions: concentration not given here
[7] = target: T3, Melanocyte-stimulating hormone receptor; test: Agonist activity at human MC1R expressed in low doxycyclin-treated HEK293 cell membranes assessed as increase in cAMP production after 45 mins by HTRF method; type: functional, cell-based
[8] = Solubility of the compound in water at 1 mM; type: physicochemical; conditions: buffer, 1000 µM

T3 sequence (Q01726 whole entry, looked up, the tested form may be a part): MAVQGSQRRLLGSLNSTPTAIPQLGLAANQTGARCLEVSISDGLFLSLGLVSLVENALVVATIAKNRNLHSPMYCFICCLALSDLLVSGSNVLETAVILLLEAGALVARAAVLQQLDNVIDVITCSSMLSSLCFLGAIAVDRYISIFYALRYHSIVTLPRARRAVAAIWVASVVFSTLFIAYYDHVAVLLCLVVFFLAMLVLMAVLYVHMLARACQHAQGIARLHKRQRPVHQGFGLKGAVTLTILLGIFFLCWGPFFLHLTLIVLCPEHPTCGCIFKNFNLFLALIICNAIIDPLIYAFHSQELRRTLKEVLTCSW
T2 sequence (P41968 whole entry, the tested form may be a part): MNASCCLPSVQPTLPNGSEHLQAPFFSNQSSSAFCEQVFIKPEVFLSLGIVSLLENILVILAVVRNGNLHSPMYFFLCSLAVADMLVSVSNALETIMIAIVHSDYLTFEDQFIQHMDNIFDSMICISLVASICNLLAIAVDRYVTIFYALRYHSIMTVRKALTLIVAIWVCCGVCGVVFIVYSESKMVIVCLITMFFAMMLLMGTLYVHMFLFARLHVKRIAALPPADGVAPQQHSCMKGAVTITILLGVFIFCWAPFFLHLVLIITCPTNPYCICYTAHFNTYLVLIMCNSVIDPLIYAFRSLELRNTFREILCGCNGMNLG
T1 sequence (P32245 whole entry): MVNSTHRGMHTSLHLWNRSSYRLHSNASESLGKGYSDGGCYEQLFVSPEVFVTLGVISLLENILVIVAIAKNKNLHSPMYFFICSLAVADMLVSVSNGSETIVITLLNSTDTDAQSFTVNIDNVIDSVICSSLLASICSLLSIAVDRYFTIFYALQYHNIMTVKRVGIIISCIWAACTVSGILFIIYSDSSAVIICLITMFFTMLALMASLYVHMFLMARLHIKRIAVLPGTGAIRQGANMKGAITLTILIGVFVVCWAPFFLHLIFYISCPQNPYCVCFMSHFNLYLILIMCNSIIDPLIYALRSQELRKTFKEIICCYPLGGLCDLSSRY
Melanocortin receptor 5, sequence (P33032 whole entry, the tested form may be a part): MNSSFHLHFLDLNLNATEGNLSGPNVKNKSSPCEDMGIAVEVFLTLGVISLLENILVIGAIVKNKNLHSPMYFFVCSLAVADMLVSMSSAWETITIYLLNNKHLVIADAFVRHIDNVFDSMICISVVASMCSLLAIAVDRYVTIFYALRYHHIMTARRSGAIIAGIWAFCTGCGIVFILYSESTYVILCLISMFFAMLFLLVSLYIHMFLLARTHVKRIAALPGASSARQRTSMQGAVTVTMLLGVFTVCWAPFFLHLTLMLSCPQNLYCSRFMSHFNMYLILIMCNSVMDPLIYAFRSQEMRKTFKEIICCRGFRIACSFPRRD

CC[C@H](C)[C@@H]1NC(=O)[C@@H]2CCCN2C(=O)[C@@H]2CCCN2C(=O)[C@H]([C@@H](C)CC)NC(=O)[C@H](CO)NC(=O)[C@H](C)NC(=O)[C@H]([C@H](C)O)NC(=O)[C@@H]2CSSC[C@H](NC1=O)C(=O)N(C)[C@@H](Cc1cnc[nH]1)C(=O)N[C@H](Cc1ccccc1)C(=O)N(C)[C@@H](CCCNC(=N)N)C(=O)N(C)[C@@H](Cc1c[nH]c3ccccc13)C(=O)N[C@@H](CCCNC(=N)N)C(=O)N2
Activity (Melanocortin receptor 4 [1]): 100%
Activity (Melanocortin receptor 3 [2]): 100%
inhibition (Melanocortin receptor 4 [3]): 100%
Activity (Melanocortin receptor 4 [4]): 100%
inhibition (Melanocortin receptor 3 [5]): 100%
inhibition (Melanocortin receptor 5): 100%
inhibition [6]: 100%
Activity [7]: 100%

CC[C@H](C)[C@@H]1NC(=O)[C@@H]2CCCN2C(=O)[C@@H]2CCCN2C(=O)[C@H]([C@@H](C)CC)NC(=O)[C@H](CO)NC(=O)[C@H](C)NC(=O)[C@H]([C@@H](C)O)NC(=O)[C@@H]2CSSC[C@H](NC1=O)C(=O)N(C)[C@@H](Cc1cnc[nH]1)C(=O)N[C@H](Cc1ccccc1)C(=O)N[C@@H](CCCNC(=N)N)C(=O)N(C)[C@@H](Cc1c[nH]c3ccccc13)C(=O)N[C@@H](CCCNC(=N)N)C(=O)N2
solubility [8]: Soluble

CC[C@H](C)[C@@H]1NC(=O)[C@@H]2CCCN2C(=O)[C@@H]2CCCN2C(=O)[C@H]([C@@H](C)CC)NC(=O)[C@H](CO)NC(=O)[C@H](C)NC(=O)[C@H]([C@@H](C)O)NC(=O)[C@@H]2CSSC[C@H](NC1=O)C(=O)N[C@@H](Cc1cnc[nH]1)C(=O)N[C@H](Cc1ccccc1)C(=O)N[C@@H](CCCNC(=N)N)C(=O)N[C@@H](Cc1c[nH]c3ccccc13)C(=O)N[C@@H](CCCNC(=N)N)C(=O)N2
solubility [8]: Soluble

CC[C@H](C)[C@@H]1NC(=O)[C@@H]2CCCN2C(=O)[C@@H]2CCCN2C(=O)[C@H]([C@@H](C)CC)NC(=O)[C@H](CO)NC(=O)[C@H](C)NC(=O)[C@H]([C@@H](C)O)NC(=O)[C@@H]2CSSC[C@H](NC1=O)C(=O)N[C@@H](Cc1cnc[nH]1)C(=O)N[C@H](Cc1ccccc1)C(=O)N[C@@H](CCCNC(=N)N)C(=O)N(C)[C@@H](Cc1c[nH]c3ccccc13)C(=O)N[C@@H](CCCNC(=N)N)C(=O)N2
solubility [8]: Soluble

CC[C@H](C)[C@@H]1NC(=O)[C@@H]2CCCN2C(=O)[C@@H]2CCCN2C(=O)[C@H]([C@@H](C)CC)NC(=O)[C@H](CO)NC(=O)[C@H](C)NC(=O)[C@H]([C@H](C)O)NC(=O)[C@@H]2CSSC[C@H](NC1=O)C(=O)N(C)[C@@H](Cc1cnc[nH]1)C(=O)N[C@H](Cc1ccccc1)C(=O)N[C@@H](CCCNC(=N)N)C(=O)N(C)[C@@H](Cc1c[nH]c3ccccc13)C(=O)N[C@@H](CCCNC(=N)N)C(=O)N2
Activity (Melanocortin receptor 4 [1]): 100%
Activity (Melanocortin receptor 3 [2]): 100%
inhibition (Melanocortin receptor 4 [3]): 100%
Activity (Melanocortin receptor 4 [4]): 100%
inhibition (Melanocortin receptor 3 [5]): 100%
inhibition (Melanocortin receptor 5): 100%
inhibition [6]: 100%
Activity [7]: 100%

CC[C@H](C)[C@@H]1NC(=O)[C@@H]2CCCN2C(=O)[C@@H]2CCCN2C(=O)[C@H]([C@@H](C)CC)NC(=O)[C@H](CO)NC(=O)[C@H](C)NC(=O)[C@H]([C@@H](C)O)NC(=O)[C@@H]2CSSC[C@H](NC1=O)C(=O)N(C)[C@@H](Cc1cnc[nH]1)C(=O)N[C@H](Cc1ccccc1)C(=O)N(C)[C@@H](CCCNC(=N)N)C(=O)N[C@@H](Cc1c[nH]c3ccccc13)C(=O)N[C@@H](CCCNC(=N)N)C(=O)N2
solubility [8]: Soluble

CC[C@H](C)[C@@H]1NC(=O)[C@@H]2CCCN2C(=O)[C@@H]2CCCN2C(=O)[C@H]([C@@H](C)CC)NC(=O)[C@H](CO)NC(=O)[C@H](C)NC(=O)[C@H]([C@@H](C)O)NC(=O)[C@@H]2CSSC[C@H](NC1=O)C(=O)N[C@@H](Cc1cnc[nH]1)C(=O)N[C@H](Cc1ccccc1)C(=O)N(C)[C@@H](CCCNC(=N)N)C(=O)N[C@@H](Cc1c[nH]c3ccccc13)C(=O)N[C@@H](CCCNC(=N)N)C(=O)N2
solubility [8]: Soluble

CC[C@H](C)[C@@H]1NC(=O)[C@@H]2CCCN2C(=O)[C@@H]2CCCN2C(=O)[C@H]([C@@H](C)CC)NC(=O)[C@H](CO)NC(=O)[C@H](C)NC(=O)[C@H]([C@@H](C)O)NC(=O)[C@@H]2CSSC[C@H](NC1=O)C(=O)N[C@@H](Cc1c[nH]cn1)C(=O)N[C@H](Cc1ccccc1)C(=O)N(C)[C@@H](CCCNC(=N)N)C(=O)N(C)[C@@H](Cc1c[nH]c3ccccc13)C(=O)N[C@@H](CCCNC(=N)N)C(=O)N2
solubility [8]: Soluble

CC[C@H](C)[C@@H]1NC(=O)[C@@H]2CCCN2C(=O)[C@@H]2CCCN2C(=O)[C@H]([C@@H](C)CC)NC(=O)[C@H](CO)NC(=O)[C@H](C)NC(=O)[C@H]([C@H](C)O)NC(=O)[C@@H]2CSSC[C@H](NC1=O)C(=O)N(C)[C@@H](Cc1cnc[nH]1)C(=O)N[C@H](Cc1ccccc1)C(=O)N(C)[C@@H](CCCNC(=N)N)C(=O)N[C@@H](Cc1c[nH]c3ccccc13)C(=O)N[C@@H](CCCNC(=N)N)C(=O)N2
Activity (Melanocortin receptor 4 [1]): 100%
Activity (Melanocortin receptor 3 [2]): 100%
inhibition (Melanocortin receptor 4 [3]): 100%
Activity (Melanocortin receptor 4 [4]): 100%
inhibition (Melanocortin receptor 3 [5]): 100%
inhibition (Melanocortin receptor 5): 100%
inhibition [6]: 100%
Activity [7]: 100%

CC[C@H](C)[C@@H]1NC(=O)[C@@H]2CCCN2C(=O)[C@@H]2CCCN2C(=O)[C@H]([C@@H](C)CC)NC(=O)[C@H](CO)NC(=O)[C@H](C)NC(=O)[C@H]([C@@H](C)O)NC(=O)[C@@H]2CSSC[C@H](NC1=O)C(=O)N(C)[C@@H](Cc1cnc[nH]1)C(=O)N[C@H](Cc1ccccc1)C(=O)N(C)[C@@H](CCCNC(=N)N)C(=O)N(C)[C@@H](Cc1c[nH]c3ccccc13)C(=O)N[C@@H](CCCNC(=N)N)C(=O)N2
solubility [8]: Soluble

CC[C@H](C)[C@@H]1NC(=O)[C@@H]2CCCN2C(=O)[C@@H]2CCCN2C(=O)[C@H]([C@@H](C)CC)NC(=O)[C@H](CO)NC(=O)[C@H](C)NC(=O)[C@H]([C@@H](C)O)NC(=O)[C@@H]2CSSC[C@H](NC1=O)C(=O)N(C)[C@@H](Cc1cnc[nH]1)C(=O)N[C@H](Cc1ccccc1)C(=O)N[C@@H](CCCNC(=N)N)C(=O)N[C@@H](Cc1c[nH]c3ccccc13)C(=O)N[C@@H](CCCNC(=N)N)C(=O)N2
solubility [8]: Soluble

CC[C@H](C)[C@@H]1NC(=O)[C@@H]2CCCN2C(=O)[C@@H]2CCCN2C(=O)[C@H]([C@@H](C)CC)NC(=O)[C@H](CO)NC(=O)[C@H](C)NC(=O)[C@H]([C@H](C)O)NC(=O)[C@@H]2CSSC[C@H](NC1=O)C(=O)N(C)[C@@H](Cc1cnc[nH]1)C(=O)N[C@H](Cc1ccccc1)C(=O)N[C@@H](CCCNC(=N)N)C(=O)N[C@@H](Cc1c[nH]c3ccccc13)C(=O)N[C@@H](CCCNC(=N)N)C(=O)N2
Activity (Melanocortin receptor 4 [1]): 100%
Activity (Melanocortin receptor 3 [2]): 100%
inhibition (Melanocortin receptor 4 [3]): 100%
Activity (Melanocortin receptor 4 [4]): 100%
inhibition (Melanocortin receptor 3 [5]): 100%
inhibition (Melanocortin receptor 5): 100%
inhibition [6]: 100%
Activity [7]: 100%

CC[C@H](C)[C@@H]1NC(=O)[C@@H]2CCCN2C(=O)[C@@H]2CCCN2C(=O)[C@H]([C@@H](C)CC)NC(=O)[C@H](CO)NC(=O)[C@H](C)NC(=O)[C@H]([C@H](C)O)NC(=O)[C@@H]2CSSC[C@H](NC1=O)C(=O)N[C@@H](Cc1cnc[nH]1)C(=O)N[C@H](Cc1ccccc1)C(=O)N[C@@H](CCCNC(=N)N)C(=O)N(C)[C@@H](Cc1c[nH]c3ccccc13)C(=O)N[C@@H](CCCNC(=N)N)C(=O)N2
Activity (Melanocortin receptor 4 [1]): 100%
Activity (Melanocortin receptor 3 [2]): 100%
inhibition (Melanocortin receptor 4 [3]): 100%
Activity (Melanocortin receptor 4 [4]): 100%
inhibition (Melanocortin receptor 3 [5]): 100%
inhibition (Melanocortin receptor 5): 100%
inhibition [6]: 100%
Activity [7]: 100%
